Data set [1] can be described thus: Antiinflammatory activity in human Whole blood cell assessed as inhibition of LPS induced IL-1 beta production preincubated for 1 hr followed by LPS stimulation and measured after 16 hrs by MSD analysis. The format is functional, cell-based. The method, boiled down:
(§1)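 Human whole blood was stimulated ex vivo with LPS 100 ng/ml. Plasma cytokines were read by MSD 4-plex: TNFα at 4 h; IL-1β, IL-6 and IL-8 at 16 h. Data are means ±S.E.M. of two independent experiments in duplicate, three donors. IC50 by 4-parameter nonlinear regression.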

The nature of data set [2]: Antiinflammatory activity in human Whole blood cell assessed as inhibition of LPS induced IL-6 production preincubated for 1 hr followed by LPS stimulation and measured after 16 hrs by MSD analysis. The format is functional, cell-based. The method, boiled down:
as §1

Data set [3] can be described thus: Inhibition of CaMK II (unknown origin). Also noted: species or system Homo sapiens.
Data set [4] has as its target T1, Phosphorylase b kinase gamma catalytic chain, liver/testis isoform (Homo sapiens, UniProt P15735).
T1 sequence (P15735 whole entry): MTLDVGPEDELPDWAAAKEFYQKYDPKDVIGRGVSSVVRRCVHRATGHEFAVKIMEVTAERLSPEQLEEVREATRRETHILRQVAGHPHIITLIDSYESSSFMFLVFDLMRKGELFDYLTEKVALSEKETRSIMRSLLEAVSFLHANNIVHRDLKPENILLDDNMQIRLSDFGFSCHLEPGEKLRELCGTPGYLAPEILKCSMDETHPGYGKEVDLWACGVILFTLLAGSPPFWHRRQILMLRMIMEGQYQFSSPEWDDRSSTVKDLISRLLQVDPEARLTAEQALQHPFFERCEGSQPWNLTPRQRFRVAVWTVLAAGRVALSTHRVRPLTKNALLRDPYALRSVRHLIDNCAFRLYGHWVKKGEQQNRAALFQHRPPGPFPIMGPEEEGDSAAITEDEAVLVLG
The data set is described as follows: Inhibition of PhKgamma2 (unknown origin). The procedure, abridged:
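Kinase panel: 200 kinases were first screened at 1 μM inhibitor for percent inhibition. Those above 50% inhibition were then titrated for IC50. MgATP was fixed at the Km(app) determined for each enzyme.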

Data set [5] can be described thus: Inhibition of IL-1 beta production in LPS induced human PBMC cells preincubated with compound for 1 hr followed by LPS induction and measured after 16 hrs by MSD analysis. The format is functional, cell-based. The method, boiled down:
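Human PBMCs were pretreated with compound for 1 h (<1% DMSO final), then stimulated with LPS 100 ng/ml at 37°C. Cytokines in culture media were read by MSD 4-plex: TNFα at 4 h; IL-1β, IL-6 and IL-8 at 16 h. Data are means ±S.E.M. of two independent experiments in duplicate, three donors. IC50 by 4-parameter nonlinear regression.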

A short description of data set [6]: Volume of distribution at steady state in Sprague-Dawley rat measured upto 24 hrs by […] analysis. The conditions noted are these: in vivo, read-out: Vdss. The format is ADME. The method, boiled down:
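Male Sprague-Dawley rats (275-300 g), carotid-catheterized and acclimated overnight. Dosing was i.v. at 1 mpk (n=2) in 70% saline/20% PEG-400/10% ethanol, or oral at 3 mpk (n=3) as a suspension in 0.5% HPMC/Tween. Plasma drug was measured by LC-MS/MS. Cmax and Tmax were read from individual profiles. t½ came from the terminal log-linear slope and AUC by the linear trapezoidal rule. CL = dose/AUC0-∞, Vdss = CL×MRT, F = dose-normalized AUC po/iv.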

Data set [7] deals with MAP kinase-activated protein kinase 2 (Homo sapiens, UniProt P49137).
Data set [8] can be described thus: Cmax in chronic SCW-induced arthritis Lewis rat model plasma at ED50 concentration. The format is ADME, cell-free. The procedure, abridged: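 Female Lewis rats (125-140 g) received a single i.p. streptococcal cell wall injection. Animals showing the acute phase were pooled, 4-8 per group over three experiments. Dosing was oral gavage b.i.d., days 10-21, in methylcellulose-Tween-20 vehicle. Hind paw volume was read by displacement plethysmometer on day 21, as % inhibition of swelling. Plasma was sampled up to 11 h after the last dose, 3 rats per dose. ED values came from fitted curves.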

A short description of data set [9]: Antiinflammatory activity in human Whole blood cell assessed as inhibition of LPS induced TNF alpha production preincubated for 1 hr followed by LPS stimulation and measured after 16 hrs by MSD analysis. The format is functional, cell-based.
The nature of data set [10]: Inhibition of recombinant 6 his tagged N/C-terminal MSK1 (367 to 802 residues)/MSK2 (351 to 772 residues) (unknown origin) expressed in baculovirus infected Sf9 insect cells using KKKALSRQLSVAA as substrate incubated for 1 hr followed by substrate addition in presence of ATP. Also noted: species or system Homo sapiens. The procedure, abridged: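 MAPKAP family kinases were activated by p38α (1:50 molar, 250 μM ATP, 1 h, 30°C). Assays ran in 20 mM HEPES pH 7.5, 10 mM MgCl2, 1 mM DTT, 0.01% BSA, 0.0005% Tween-20, at MgATP fixed at each enzyme's Km(app). The 33P-labelled product peptide was separated by ion exchange. Duplicate experiments. MSK1 (367-802) and MSK2 (351-772) were N-terminal 6xHis constructs from Sf9 cells.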

In data set [11] the target is T2, MAP kinase-activated protein kinase 5 (Homo sapiens, UniProt Q8IW41).
T2 sequence (Q8IW41 whole entry): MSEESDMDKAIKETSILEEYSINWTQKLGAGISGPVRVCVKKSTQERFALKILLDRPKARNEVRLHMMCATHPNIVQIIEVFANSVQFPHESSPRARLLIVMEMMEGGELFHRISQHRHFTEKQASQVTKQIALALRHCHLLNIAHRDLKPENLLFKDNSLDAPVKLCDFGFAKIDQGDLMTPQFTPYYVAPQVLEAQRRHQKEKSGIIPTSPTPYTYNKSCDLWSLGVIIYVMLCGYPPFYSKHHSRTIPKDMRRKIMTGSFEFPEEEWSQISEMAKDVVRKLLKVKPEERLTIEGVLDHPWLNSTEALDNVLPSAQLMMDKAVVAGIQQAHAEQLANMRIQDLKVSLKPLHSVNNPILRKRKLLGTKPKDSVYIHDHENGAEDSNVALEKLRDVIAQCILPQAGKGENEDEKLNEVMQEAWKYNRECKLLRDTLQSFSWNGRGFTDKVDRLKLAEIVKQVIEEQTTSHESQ
The data set is described as follows: Inhibition of recombinant PRAK (unknown origin) expressed in Escherichia coli using KKKALSRQLSVAA as substrate incubated for 1 hr followed by substrate addition in presence of ATP. The method, boiled down:
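Recombinant kinase first activated with activated p38α (1:50 molar ratio) and 250 μM ATP for 1 hr at 30°C. Activity measured by 33P-labelled product peptide, separated by ion exchange. MgATP fixed at the Km(app) determined for each enzyme. IC50 values from duplicate experiments.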

MAP kinase-activated protein kinase 2, sequence (P49137 whole entry, looked up): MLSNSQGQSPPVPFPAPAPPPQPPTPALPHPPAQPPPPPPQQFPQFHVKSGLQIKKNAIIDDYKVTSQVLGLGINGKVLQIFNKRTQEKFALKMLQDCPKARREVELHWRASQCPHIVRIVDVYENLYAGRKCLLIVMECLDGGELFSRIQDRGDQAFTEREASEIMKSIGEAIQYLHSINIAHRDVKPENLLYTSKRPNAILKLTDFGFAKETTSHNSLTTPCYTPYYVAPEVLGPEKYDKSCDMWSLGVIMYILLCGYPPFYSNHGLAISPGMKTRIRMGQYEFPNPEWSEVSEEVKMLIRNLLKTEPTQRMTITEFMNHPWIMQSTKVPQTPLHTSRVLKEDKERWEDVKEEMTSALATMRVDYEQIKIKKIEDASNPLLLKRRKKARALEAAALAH

For `Cc1ccc(-c2ccc3c(ccc4sc5c(c43)NC[C@@H](C)NC5=O)n2)cn1`, the IC50 in data set [1] was > 20000 nM; in [2] it was 10300 nM; in data set [3], 70 nM; in data set [4], 528 nM; in data set [5], 2780 nM; in [9], 1380 nM. Besides, the values for the IC50 in data set [10] and in data set [11] were > 1000 nM and 5 nM, respectively. Moreover, in [6], the Vd turned out to be 1.5 L/kg. The compound also returned a T1/2 in data set [7] of 2.43 min. The Cmax in data set [8] is 11 µM.

For the origin of these results see ChEMBL document CHEMBL5678801, “A benzothiophene inhibitor of mitogen-activated protein kinase-activated protein kinase 2 inhibits tumor necrosis factor alpha production and has oral anti-inflammatory efficacy in acute and chronic models of inflammation” (J Pharmacol Exp Ther, 2010).
